The text below walks through data of PubChem BioAssay.

A short description of assay [1]: inhibitors of TNFa-induced NFkB p65 translocation, primary screen, imaging, HUVEC, MLSMR starter and 10KST1 sets (AID 438;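 active means inhibition above 20% together with a positive visual image hit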;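 further: compound added about 3h40 before a 20 min TNFalpha stimulation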;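 on inhibition: signal is the nuclear over cytoplasmic p65 intensity ratio per well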). The settings on record: HUVEC TNFa-induced p65 nuclear translocation; cell count: measured here: nuclei count (cytotoxicity indicator), at 2.08 µM; inhibition: at 2 µM, stronger effect = higher value, 0% TNFa-plus-vehicle, 100% no-TNFa wells.
The nature of assay [2]: endothelial E-selectin expression blockers – imaging, HUVEC, immunofluorescence, MLSMR starter and 10KST1 sets, primary screen (AID 487;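 active means visually confirmed hit in the image check and inhibition above 20%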;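 on inhibition: signal is fraction of cell area covered by stained E-selectin grains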;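 on nuclei count: 100% = median nuclei count of all wells on the same plate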). As to conditions: HUVEC TNFalpha-induced E-selectin immunofluorescence imaging, at 2 µM; inhibition: stronger effect = higher value; nuclei count: measured here: cell number, toxicity.
Assay [3] can be described thus: Primary imaging screen for DUSP6 inhibitors that restore phospho-Erk in transfected HeLa cells, chemical complementation (AID 609).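 On inhibition: phospho-Erk level distribution per well compared with pooled transfected vehicle control wells.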 As to conditions: HeLa MKP-3 transfected, phospho-Erk imaging KS statistic, at 10 µM, cells stimulated with TPA for 15 min.
Assay [4] addresses Dual specificity protein phosphatase 6 (Homo sapiens) (UniProt Q16828). The assay is described as above. The settings on record: HeLa MKP-3 transfected, phospho-Erk imaging KS statistic; at 10 µM; stronger effect = higher value; cells stimulated with TPA for 15 min.
Assay [5] concerns the target Voltage-gated potassium channel subunit beta-2 (Rattus norvegicus) (UniProt P62483). The experiment in a line: inhibitors of rat Kvbeta2 reductase activity – biochemical, NADPH fluorescence, primary screen (AID 622;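 active means fluorescence slope higher than the sample average by over 3 SD, cut at about -0.22 in these data, passing the limit was not always enough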;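 further: slope of raw intensity against log time taken from 70 to 1610 s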). The settings on record: recombinant KvBeta, 4-cyanobenzaldehyde reduction, at 10 µM, stronger effect = higher value.
Assay [6] shares this target. The experiment in a line: enhancers of rat Kvbeta2 NADPH turnover – biochemical, NADPH fluorescence, primary screen (AID 623;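 active means NADPH fluorescence slope more negative than the mean of all samples by about 3 SD, 99.7% confidence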;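 further: fluorescence intensity change per second fitted from 20 to 320 s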). The settings on record: Recombinant KvBeta, NADPH fluorescence decrease slope, 10 min; at 10 µM; stronger effect = lower value.
Assay [7] addresses Muscarinic acetylcholine receptor M4 (Homo sapiens) (UniProt P08173). The assay can be described thus: M4-linked GIRK flux change, two-sided – cell-based, HEK293 M4/GIRK, thallium flux, BTC-AM, M4 allosteric agonist project, primary screen (AID 625;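 active means fluorescence slope after compound addition differing from the mean of all tested samples at 99.7% confidence, mostly higher but some lower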;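 further: thallium influx through GIRK channels coupled to M4 in HEK293 cells with BTC-AM dye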). The settings on record: at 10 µM, actives lie on both sides. Summed up: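 Material: HEK293 cells with M4 receptor and GIRK channels; Times: cells overnight at 37 °C, BTC-AM loading 1 h, reads 2 min total; Technique: kinetic BTC-AM fluorescence sampled at 1 Hz, 10 s pre-addition baseline; Read-out basis: slope over 15–24 s of trace normalized to starting intensity; Controls: carbachol positive, DMSO negative.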

The nature of assay [8]: inhibitors of larval lipid processing in zebrafish, primary screen, whole organism, PED6 fluorescence, gall bladder and intestine (AID 686;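 active means a full or partial loss of lipid-probe fluorescence in the fish gall bladder, intestine or both, judged by eye; inactive means no fluorescence loss, or compound toxic to the fish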;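 further: larvae 5 to 7 days old with five fish per well; signal comes from phospholipase A2 cleavage of quenched PED6 carried via bile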). The settings on record: Zebrafish larvae PED6 lipid processing, fluorescence scoring; screened at 20 µM (by protocol). Summed up:
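Incubation: overnight exposure of larvae to compound plus PED6 / Test system: live zebrafish larvae aged 5-7 days, whole organism / Amount: 5 larvae per well / Read-out basis: visual per-well fluorescence inhibition score / Signal: visual fluorescence microscopy scoring of gall bladder, gut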

The nature of assay [9]: loss of swimming-algae plug formation – whole organism, Chlamydomonas reinhardtii, WT vs cilia-less mutant, absorbance, 96-well, primary screen (AID 463189;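 active means inhibition at or above 50% relative to wild type and mutant plate controls; inactive means inhibition below 50%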;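 further: 0% = wild type cc124 cells in DMSO and 100% = ciliumless bld1 mutant cells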). The settings on record: Chlamydomonas reinhardtii gravitaxis, OD600 absorbance, 2 days; at 10 µM; stronger effect = higher value.
Setting [10] is: measured here: cell density z-score.
Setting [11] is: measured here: nuclear c-Myc green intensity z-score.
Where [12] appears, read: measured here: nuclear pErk red intensity z-score, stronger effect = higher value.

Activity calls are given as the source filed them.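 How the source made its calls, unless noted: active means compounds giving at least 50% inhibition in the cell-based MKP-3 phosphatase rescue imaging test; inactive means the rest.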

Sequence of Voltage-gated potassium channel subunit beta-2 (Rattus norvegicus) (P62483 whole entry, looked up): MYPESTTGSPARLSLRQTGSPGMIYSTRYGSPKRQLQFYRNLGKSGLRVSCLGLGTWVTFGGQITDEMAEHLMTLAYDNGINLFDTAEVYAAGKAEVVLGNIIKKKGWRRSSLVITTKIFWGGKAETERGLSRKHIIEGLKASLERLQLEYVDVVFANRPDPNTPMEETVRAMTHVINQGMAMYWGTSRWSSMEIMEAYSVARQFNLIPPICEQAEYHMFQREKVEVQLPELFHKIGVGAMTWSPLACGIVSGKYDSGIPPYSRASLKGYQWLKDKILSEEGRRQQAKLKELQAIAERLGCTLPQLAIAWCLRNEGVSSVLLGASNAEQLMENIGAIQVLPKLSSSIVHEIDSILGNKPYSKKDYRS
Sequence of Muscarinic acetylcholine receptor M4 (Homo sapiens) (P08173 whole entry, looked up): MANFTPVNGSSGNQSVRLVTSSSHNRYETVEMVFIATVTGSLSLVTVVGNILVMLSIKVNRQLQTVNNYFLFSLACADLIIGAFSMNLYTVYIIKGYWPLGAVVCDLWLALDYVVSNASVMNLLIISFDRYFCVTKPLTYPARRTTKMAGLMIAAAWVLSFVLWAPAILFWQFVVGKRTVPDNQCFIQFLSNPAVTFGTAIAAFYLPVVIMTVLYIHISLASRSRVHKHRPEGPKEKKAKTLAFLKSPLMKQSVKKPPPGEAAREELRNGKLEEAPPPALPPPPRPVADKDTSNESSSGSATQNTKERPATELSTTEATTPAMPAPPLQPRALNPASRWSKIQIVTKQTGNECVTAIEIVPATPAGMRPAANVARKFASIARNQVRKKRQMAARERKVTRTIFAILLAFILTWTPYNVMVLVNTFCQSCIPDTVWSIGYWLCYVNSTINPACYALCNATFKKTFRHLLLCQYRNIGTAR
Sequence of Dual specificity protein phosphatase 6 (Homo sapiens) (Q16828 whole entry, looked up): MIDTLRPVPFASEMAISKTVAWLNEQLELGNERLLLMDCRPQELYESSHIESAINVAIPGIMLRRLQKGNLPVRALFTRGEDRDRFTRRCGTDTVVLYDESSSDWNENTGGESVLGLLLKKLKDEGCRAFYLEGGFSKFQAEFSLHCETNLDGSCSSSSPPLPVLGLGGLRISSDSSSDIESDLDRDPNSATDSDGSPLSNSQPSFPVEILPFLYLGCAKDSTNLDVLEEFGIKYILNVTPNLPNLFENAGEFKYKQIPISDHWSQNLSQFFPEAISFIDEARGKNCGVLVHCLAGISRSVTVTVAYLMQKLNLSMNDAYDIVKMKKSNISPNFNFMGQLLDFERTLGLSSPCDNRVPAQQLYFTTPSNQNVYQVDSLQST

As a reminder, the inhibition is the change of the read-out against control, counted positive when it falls. Turning to `O=c1c2c3c(sc2n2cnnc2n1C1CCCCC1)CCC3`, the cell count in assay [1] was found to be 363. Moreover, the inhibition in assay [1] is -3.6% (inactive); in assay [2], -2% (inactive); in assay [4], -2.59% (inactive); in [9], 33.2% (inactive). This compound gave a nuclei count in assay [2] of 172%. For the same compound, the z-score in [3] (setting [10]) is -0.995; in assay [3] (setting [11]) it was -0.714; in assay [3] (setting [12]) it was 0.683. The fluorescence slope in [5] was -0.434 (inactive); in assay [7], 0.00453 (inactive). The NADPH fluorescence slope in [6] was -0.000131 (inactive). In addition, in assay [8], the outcome was inactive.

`CN(CCOC(=O)c1ccc2c(c1)OCCO2)Cc1ccccc1`: the cell count in assay [1] was 661. Also, the inhibition in assay [1] is -16.5% (inactive); in assay [2] it was -9.5% (inactive); in assay [4] it was 5.35% (inactive); in assay [9] it was 69.7% (active). In addition, the nuclei count in [2] was determined as 184%. The z-score in assay [3] (setting [10]) was 0.691; in [3] (setting [11]), -0.671; in [3] (setting [12]) it was 1.4. Further, the fluorescence slope in [5] was -0.472 (inactive); in assay [7], 0.00763 (inactive). Further, the NADPH fluorescence slope in [6] is -0.000111 (inactive). Also, the call in assay [8] was inactive.

Take `CCC(NC(=O)Nc1nccs1)(C(F)(F)F)C(F)(F)F`: the cell count in assay [1] was found to be 600. The inhibition is -9% (inactive) in assay [1], 21.5% (inactive) in [2], -11.4% (inactive) in assay [4] and -12.6% (inactive) in assay [9]. For the same compound, the nuclei count in [2] was found to be 89%. Besides, the z-score in assay [3] (setting [10]) was 0.356; in assay [3] (setting [11]), 1.04; in assay [3] (setting [12]), -0.804. Besides, the values for the fluorescence slope in [5] and in assay [7] were -0.475 (inactive) and 0.0066 (inactive), respectively. The NADPH fluorescence slope in assay [6] is -3.1e-05 (inactive). Besides, the result in assay [8] was inactive.

For `C[N+]1(CCNC(=O)/C=N/O)CCCCC1`, the cell count in assay [1] worked out at 468. Further, the inhibition in [1] was -0.1% (inactive); in assay [2] it was -76.5% (inactive); in assay [4] it was -0.624% (inactive); in assay [9] it was 13.4% (inactive). The nuclei count in assay [2] is 147%. The z-score in assay [3] (setting [10]) is -1.04; in assay [3] (setting [11]), 0.313; in assay [3] (setting [12]), 0.488. Besides, the results for the fluorescence slope in assay [5] and in [7] were -0.42 (inactive) and 0.00534 (inactive), respectively. For the same compound, the NADPH fluorescence slope in assay [6] was -2.5e-05 (inactive). In [8], the compound was classed as inactive.

For the compound `C=CCOc1ccc(/C(O)=C2/C(=O)C(=O)N(CCCN3CCOCC3)C2c2ccc(OC)cc2)cc1` (stereo unspecified), in [1], the cell count worked out at 409. Further, the inhibition in assay [1] was -10.2% (inactive); in [2], -115% (inactive); in assay [4] it was 14% (inactive); in assay [9] it was 25.3% (inactive). The compound also had a nuclei count in assay [2] of 131%. Also, the z-score in assay [3] (setting [10]) is 0.861; in assay [3] (setting [11]) it was -1.19; in assay [3] (setting [12]) it was 0.613. Moreover, the fluorescence slope was -0.455 (inactive) in assay [5] and 0.00475 (inactive) in assay [7]. In addition, the NADPH fluorescence slope in assay [6] was -0.000145 (inactive). The outcome in [8] was inactive.

On to `Cc1ccc(NC(=O)Cn2nc(C)c3ccccc3c2=O)cc1`, for which the cell count in assay [1] is 576. In addition, the inhibition was -1.6% (inactive) in assay [1], -60.9% (inactive) in [2], 9.07% (inactive) in [4] and -6.33% (inactive) in assay [9]. In [2], this compound had a nuclei count of 134%. Also, the z-score in assay [3] (setting [10]) was 1; in assay [3] (setting [11]), -0.268; in assay [3] (setting [12]), 1.91. The fluorescence slope was -0.496 (inactive) in assay [5] and 0.00582 (inactive) in assay [7]. Further, the NADPH fluorescence slope in assay [6] is -0.000121 (inactive). The compound was classed as inactive in assay [8].

For the compound `Cn1c(=O)[nH]c(=O)c2c1nc(Br)n2CCSc1ncccn1`, in assay [1], the cell count stood at 643. For the same compound, the inhibition in [1] was -7.6% (inactive); in [2], -107% (inactive); in [4], -2.59% (inactive); in assay [9], 13.2% (inactive). Moreover, the nuclei count in assay [2] is 179%. Moreover, the z-score in assay [3] (setting [10]) was 0.65; in assay [3] (setting [11]), -0.91; in assay [3] (setting [12]) it was -0.622. Moreover, the fluorescence slope in assay [5] is -0.446 (inactive); in assay [7] it was 0.00519 (inactive). Moreover, the NADPH fluorescence slope in assay [6] is -4.5e-05 (inactive). Further, the outcome in [8] was inactive.
